Where only a bound is given, the exact number is not on record here.

These results are taken from ChEMBL document CHEMBL1129072, “4-(Phenylamino)pyrrolopyrimidines: potent and selective, ATP site directed inhibitors of the EGF-receptor protein tyrosine kinase” (J Med Chem, 1996).

Assay [1] concerns the target T1, Epidermal growth factor receptor (Homo sapiens, UniProt P00533). Put plainly: In vitro inhibitory activity against epidermal growth factor receptor.
Assay [2] addresses Tyrosine-protein kinase ABL (Homo sapiens, UniProt P00519+P42684). Put plainly: Inhibition of tyrosine kinase v-Abl. In kind it is protein assay. The method, boiled down:
(§1)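 Enzyme purification and in vitro kinase assay as previously described. Compounds dissolved in DMSO and diluted in buffer to 1% DMSO final in the assay. IC50 values are averages of at least three determinations.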

Assay [3] concerns NIH3T3. Put plainly: Inhibition of PDGF-induced c-fos mRNA expression in BALB/c 3T3 cells. In kind it is functional, cell-based. The note with it: Mus musculus.
The target of assay [4] is Proto-oncogene tyrosine-protein kinase Src (Homo sapiens, UniProt P12931). Put plainly: Inhibition of tyrosine kinase c-Src. The method, boiled down: as §1
Assay [5] concerns the target Protein kinase C alpha type (Homo sapiens, UniProt P17252). Put plainly: Inhibition of Protein kinase C alpha. The method, boiled down: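 Enzymes purified as previously reported. Compounds were dissolved in DMSO and diluted in buffer to a final assay DMSO of 1%. IC50 values are averages of at least three determinations.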
The next assay concerns Balb/MK. Put plainly: Inhibition of proliferation of EGF-dependent BALB/MK cells. Particulars: Mus musculus. In kind it is functional, cell-based.
Assay [6] deals with T1, Epidermal growth factor receptor. Put plainly: Inhibition of EGF-stimulated tyrosine phosphorylation in A431 cells expressing EGF-R.
The subject of assay [7] is NIH3T3. Put plainly: Inhibition of PDGF-stimulated tyrosine phosphorylation in BALB/c3T3 cells. In kind it is functional, cell-based. The note with it: Mus musculus. The method, boiled down:
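Total cellular tyrosine phosphorylation was stimulated with PDGF in BALB/c 3T3 cells and read by microtiter ELISA. Results are reported as IC50 in µM.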

T1 sequence (P00533 whole entry): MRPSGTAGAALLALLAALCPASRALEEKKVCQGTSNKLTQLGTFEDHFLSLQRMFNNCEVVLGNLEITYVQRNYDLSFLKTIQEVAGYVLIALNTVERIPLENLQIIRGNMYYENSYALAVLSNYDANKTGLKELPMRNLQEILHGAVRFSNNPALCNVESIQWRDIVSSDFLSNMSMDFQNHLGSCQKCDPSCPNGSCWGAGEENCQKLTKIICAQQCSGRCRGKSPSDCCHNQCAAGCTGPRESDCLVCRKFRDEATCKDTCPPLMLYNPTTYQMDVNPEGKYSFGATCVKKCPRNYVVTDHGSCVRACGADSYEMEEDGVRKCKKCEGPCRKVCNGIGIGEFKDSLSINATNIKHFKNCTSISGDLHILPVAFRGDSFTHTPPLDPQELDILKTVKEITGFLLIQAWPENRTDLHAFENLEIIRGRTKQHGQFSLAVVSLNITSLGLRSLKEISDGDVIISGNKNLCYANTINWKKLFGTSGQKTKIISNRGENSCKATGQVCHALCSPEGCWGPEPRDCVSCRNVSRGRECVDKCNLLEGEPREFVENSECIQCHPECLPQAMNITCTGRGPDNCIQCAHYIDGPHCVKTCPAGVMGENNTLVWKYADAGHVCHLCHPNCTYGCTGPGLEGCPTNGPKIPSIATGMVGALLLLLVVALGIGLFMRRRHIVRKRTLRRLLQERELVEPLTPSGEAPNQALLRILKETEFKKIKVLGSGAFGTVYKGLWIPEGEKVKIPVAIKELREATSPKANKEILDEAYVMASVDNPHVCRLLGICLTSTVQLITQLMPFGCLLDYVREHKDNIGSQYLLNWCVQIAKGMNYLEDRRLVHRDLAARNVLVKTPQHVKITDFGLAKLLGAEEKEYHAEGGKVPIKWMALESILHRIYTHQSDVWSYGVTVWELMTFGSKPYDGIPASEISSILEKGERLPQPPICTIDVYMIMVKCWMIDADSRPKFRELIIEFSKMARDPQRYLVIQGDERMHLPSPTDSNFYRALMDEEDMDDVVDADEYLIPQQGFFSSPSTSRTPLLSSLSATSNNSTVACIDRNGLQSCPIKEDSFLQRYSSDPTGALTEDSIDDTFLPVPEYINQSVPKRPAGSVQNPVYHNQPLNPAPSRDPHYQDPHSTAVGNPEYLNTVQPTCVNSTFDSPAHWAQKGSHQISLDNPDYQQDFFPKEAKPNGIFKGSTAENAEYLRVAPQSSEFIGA
Proto-oncogene tyrosine-protein kinase Src, sequence (P12931 2-536 limits assumed): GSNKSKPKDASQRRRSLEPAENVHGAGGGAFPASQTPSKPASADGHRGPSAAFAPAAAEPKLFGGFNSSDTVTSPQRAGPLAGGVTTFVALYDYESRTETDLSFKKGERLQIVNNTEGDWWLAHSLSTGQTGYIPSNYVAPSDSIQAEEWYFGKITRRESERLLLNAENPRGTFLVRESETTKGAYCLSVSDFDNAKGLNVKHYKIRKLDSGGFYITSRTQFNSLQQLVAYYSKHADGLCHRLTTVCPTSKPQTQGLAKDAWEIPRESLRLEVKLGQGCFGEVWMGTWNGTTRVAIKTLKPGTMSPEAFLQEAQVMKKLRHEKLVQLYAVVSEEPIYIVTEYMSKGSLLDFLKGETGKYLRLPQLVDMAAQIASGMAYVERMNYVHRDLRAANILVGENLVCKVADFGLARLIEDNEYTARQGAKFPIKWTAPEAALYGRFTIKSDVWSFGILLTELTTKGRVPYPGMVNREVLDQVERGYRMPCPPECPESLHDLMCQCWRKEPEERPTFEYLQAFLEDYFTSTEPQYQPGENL

As usually defined, the IC50 is the concentration at which inhibition is half-maximal. The low end stands for higher potency, the high end for lower potency. In turn, `Cc1[nH]c2ncnc(Nc3cccc(C(F)(F)F)c3)c2c1C` returned an IC50 in assay [1] of 1.9 µM. In other words, the single-digit micromolar range.
In the case of `Cc1[nH]c2ncnc(Nc3cccc(Cl)c3)c2c1C`, the IC50 was 40.5 µM in assay [2], more than 100 µM in the assay with NIH3T3 [3], more than 100 µM in assay [4] and more than 100 µM in assay [5].
Turning to `Clc1cccc(Nc2ncnc3[nH]c4ccccc4c23)c1`, the IC50 in assay [1] was 0.006 µM; in assay [2], 30 µM; with NIH3T3 [3] it was more than 100 µM; in assay [4] it was more than 100 µM; in the assay with Balb/MK, 0.47 µM; in assay [5], more than 100 µM. Further, the IC50 in assay [6] came to 0.12 µM.
`Cc1cccc(Nc2ncnc3[nH]c(C)c(C)c23)c1`: the IC50 was 5.3 µM in assay [2]; more than 100 µM in assay [4]; 7.2 µM in the assay on Balb/MK; more than 100 µM in assay [5]; more than 100 µM in assay [6].
On to `Cc1cccc(Nc2ncnc3[nH]c4c(c23)CCCC4)c1`, for which the IC50 was more than 10 µM with NIH3T3 [7]; more than 100 µM in assay [2]; more than 100 µM in assay [4]; more than 50 µM in the assay on Balb/MK; more than 100 µM in assay [5]; more than 100 µM in assay [6].
Consider `Clc1cccc(Nc2ncnc3[nH]c(-c4ccccc4)c(-c4ccccc4)c23)c1`, for which the IC50 with NIH3T3 [7] was more than 10 µM; in assay [2], more than 100 µM; in assay [4], more than 100 µM; with Balb/MK, more than 50 µM.
As to `Cc1ccc(Nc2ncnc3[nH]c(C)c(C)c23)cc1`, in assay [1], the midpoint of inhibition, the IC50, lay at 2.1 µM.
Consider `Cc1[nH]c2ncnc(Nc3cccc(F)c3)c2c1C`, for which the IC50 is 99 µM in assay [2]; more than 100 µM in assay [4]; 29.9 µM with Balb/MK; more than 100 µM in assay [5]; more than 100 µM in assay [6].
For `Cc1[nH]c2ncnc(Nc3cccc(Cl)c3)c2c1-c1ccccc1`, the IC50 in assay [1] is 0.23 µM; in assay [2], more than 100 µM; in assay [4], more than 100 µM; in the assay with Balb/MK it was 38.3 µM; in assay [6] it was 6 µM.
As for `CCc1ccc(Nc2ncnc3[nH]c(C)c(C)c23)cc1`, in assay [1], the IC50 was 77.5 µM.
Still for that read-out and setting: next, `CCc1ccccc1Nc1ncnc2[nH]c(C)c(C)c12`: more than 100 µM.
As for `Cc1c(-c2ccccc2)[nH]c2ncnc(Nc3cccc(Cl)c3)c12`, the IC50 is more than 10 µM with NIH3T3 [7]; 0.01 µM in assay [1]; more than 100 µM in assay [2]; more than 100 µM in assay [4]; more than 50 µM in the assay on Balb/MK; more than 100 µM in assay [5]. The molecule further gave an IC50 in assay [6] of 6 µM.
In assay [1], `Cc1[nH]c2ncnc(NC3CCCCC3)c2c1C` displayed an IC50 of 6.92 µM.
On to `Cc1[nH]c2ncnc(NCc3ccccc3)c2c1C`, for which, in assay [1], 1.08 µM corresponded to half-maximal inhibition (IC50).
Regarding `Cc1[nH]c2ncnc(Nc3cccc(C(=O)O)c3)c2c1C`, the IC50 in assay [1] worked out at 16.3 µM.
The same measure, in the same setting: the figure for `COc1cccc(Nc2ncnc3[nH]c4c(c23)CCCC4)c1` is 0.86 µM.
`c1ccc(Nc2ncnc3[nH]c4c(c23)CCCC4)cc1`: the IC50 was more than 10 µM with NIH3T3 [7], more than 100 µM in assay [2], more than 100 µM in assay [4] and more than 100 µM in assay [5].
Molecule `Oc1cccc(Nc2ncnc3[nH]c4c(c23)CCCC4)c1` had an IC50 in assay [1] of 0.42 µM.
For `Brc1cccc(Nc2ncnc3[nH]c4c(c23)CCCC4)c1`, the IC50 in the assay on NIH3T3 [7] is more than 10 µM; in assay [2] it was more than 100 µM; with NIH3T3 [3] it was more than 100 µM; in assay [4] it was more than 100 µM; in the assay with Balb/MK, 1.4 µM; in assay [5] it was more than 100 µM. The molecule also came in with an IC50 in assay [6] of 0.4 µM.
`Cc1[nH]c2ncnc(Nc3ccc(Cl)cc3)c2c1C` came in with an IC50 in assay [1] of more than 50 µM.
In assay [1], `CCOC(=O)c1cccc(Nc2ncnc3[nH]c(C)c(C)c23)c1` had a 50% inhibitory concentration (IC50) of more than 100 µM.
`CCc1ccc(Nc2ncnc3[nH]c4c(c23)CCCC4)cc1` displayed an IC50 in assay [1] of more than 50 µM.
Still for that read-out and setting: next, `COc1cccc(Nc2ncnc3[nH]c(C)c(C)c23)c1`: 1.2 µM; `Cc1nc(Nc2cccc(Cl)c2)c2c(C)c(C)[nH]c2n1`: more than 100 µM.
Same read-out and setting: next, `Cc1[nH]c2ncnc(Nc3ccccc3Cl)c2c1C`: 75.1 µM; `O=C(O)c1cccc(Nc2ncnc3[nH]c4c(c23)CCCC4)c1`: 25.7 µM.
For the molecule `Cc1[nH]c2ncnc(Nc3cccc(Br)c3)c2c1C`, the concentration for half-maximal inhibition (IC50) with NIH3T3 [7] was more than 10 µM; in assay [2], 2.3 µM; with NIH3T3 [3], more than 100 µM; in assay [4], more than 100 µM; with Balb/MK, 1.4 µM; in assay [5], more than 100 µM. Also, the midpoint of inhibition in assay [6], the IC50, lay at 1.5 µM.
On to `Cc1[nH]c2ncnc(Nc3cccc(O)c3)c2c1C`, for which the IC50 in assay [1] was 1.25 µM.
In the case of `Cc1[nH]c2ncnc(Nc3ccccc3)c2c1C`, the IC50 is more than 10 µM in the assay with NIH3T3 [7], more than 100 µM in assay [4] and 75 µM in assay [5].
With `Clc1cccc(Nc2ncnc3[nH]c4c(c23)CCCC4)c1`, the IC50 was more than 10 µM with NIH3T3 [7]; more than 100 µM in assay [2]; more than 100 µM in the assay with NIH3T3 [3]; more than 100 µM in assay [4]; 0.98 µM in the assay with Balb/MK; more than 100 µM in assay [5].
In turn, `Cc1[nH]c2ncnc(Nc3cccc(C#N)c3)c2c1C` displayed an IC50 in assay [1] of 0.2 µM.
Same read-out and setting: next, `Cc1[nH]c2ncnc(Oc3cccc(Cl)c3)c2c1C`: 2.5 µM.
Same read-out and setting: next, `Cc1[nH]c2ncnc(N(C)c3cccc(Cl)c3)c2c1C`: 0.5 µM.
